ChEMBL document CHEMBL1151860, “Asymmetric synthesis and biological evaluation of Danshensu derivatives as anti-myocardial ischemia drug candidates” (Bioorg Med Chem, 2009)
The source made the active and inactive calls. The rule behind the calls is not given here.

Columns and labels:
[1] = Antiapoptotic activity against hypoxia-induced Sprague-Dawley rat NRVM assessed as decrease in bax protein level at 1 umol/l by Western blot analysis; assay type: functional
Rattus norvegicus [2] = species: Rattus norvegicus; assay: Antioxidant activity against hypoxia-induced lipid peroxidation in Sprague-Dawley rat NRVM assessed as decrease in malondialdehyde content at 1 umol/l relative to hypoxia control; assay type: functional
[3] = Antiapoptotic activity against hypoxia-induced Sprague-Dawley rat NRVM assessed as increase in bcl2 protein level at 1 umol/l by Western blot analysis; assay type: functional
Summary of the method: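 Myocytes were pretreated 12 h, then made hypoxic for 5 h and lysed at the end of hypoxia. Lysates were spun at 10,000 r/min for 10 min and protein quantified by BCA. Samples were transferred to PVDF and blocked 2 h at RT in TBS with 5% skim milk. For bcl-2, blots were probed 1 h at RT with rabbit anti-rat polyclonal antibody in TBS-T.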

Rattus norvegicus [4] = species: Rattus norvegicus; assay: Cytoprotective effect against hypoxia-induced Sprague-Dawley rat NRVM assessed as decrease in LDH leakage pretreated for 12 hrs before hypoxia induction at 1 umol/L relative to control; assay type: functional
Summary of the method: (§1)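 Neonatal rat ventricular myocytes were obtained by trypsin digestion, preplated for 2 h, then seeded at 1 × 10⁶ cells/ml in DMEM with 10% FBS, penicillin/streptomycin and 5-bromo-deoxyuridine at 37 °C, 5% CO₂. After 48 h they were given compound for 12 h, then 5 h hypoxia. Viability was read by MTT and damage by LDH leakage; means SE.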

[5] = Antiapoptotic activity against hypoxia-induced Sprague-Dawley rat NRVM assessed as decrease in bax mRNA level at 1 umol/l by RT-PCR; assay type: functional
[6] = Antiapoptotic activity against hypoxia-induced morphological changes in Sprague-Dawley rat NRVM assessed as decrease in nuclei shrunk at 1 umol/l by Heochst dye relative to hypoxia induced control; assay type: functional
Summary of the method: (§2)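 Cultured neonatal rat ventricular myocytes (trypsin-dissociated, 2 h preplating, DMEM/10% FBS with 5-bromo-deoxyuridine, 37 °C, 5% CO₂) were pretreated 12 h with compound after 48 h culture, then made hypoxic for 5 h. Nuclei were Hoechst-stained to score shrinkage and condensation.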

Rattus norvegicus [7] = species: Rattus norvegicus; assay: Cytoprotective effect against hypoxia-induced Sprague-Dawley rat NRVM assessed as increase in cell viability pretreated for 12 hrs before hypoxia induction at 1 umol/L measured after 5 hrs by MTT assay relative to control; assay type: functional; summary of the method: as §1
[8] = Antiapoptotic activity against hypoxia-induced morphological changes in Sprague-Dawley rat NRVM assessed as decrease in nuclear condensation at 1 umol/l by Heochst dye relative to hypoxia induced control; assay type: functional; summary of the method: as §2
Rattus norvegicus [9] = species: Rattus norvegicus; assay: Cytoprotective effect against hypoxia-induced Sprague-Dawley rat NRVM assessed as decrease in cellular damage pretreated for 12 hrs before hypoxia induction at 1 umol/L; assay type: functional
[10] = Antiapoptotic activity against hypoxia-induced Sprague-Dawley rat NRVM assessed as decrease in caspase 3 mRNA level at 1 umol/l by RT-PCR; assay type: functional
[11] = Antiapoptotic activity against hypoxia-induced Sprague-Dawley rat NRVM assessed as increase in bcl2 mRNA level at 1 umol/l by RT-PCR; assay type: functional
Rattus norvegicus [12] = assay: Cardioprotective effect in Sprague-Dawley rat myocardial infarction model assessed as decrease in infarct size at 60 mg/kg, ip treated 7 days before myocardial infarction surgery and after 2 days once daily by TTC staining; assay type: functional, organism-based; parameters: dose 60 mg/kg; details: Myocardium
Summary of the method: (§3)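 Male Sprague-Dawley rats (230–250 g), anaesthetised with 7% chloral hydrate (60 mg/kg ip), intubated and ventilated; left coronary artery ligated (sham: no ligation). Five randomised groups: MI, sham, MI plus drug at 15, 30 or 60 mg/kg ip once daily. Hearts excised 2 days post-ligation, ventricles cut into five transverse slices, 1% TTC at 37 °C for 15 min; unstained area taken as infarct. Means SE.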

Rattus norvegicus [13] = assay: Cardioprotective effect in Sprague-Dawley rat myocardial infarction model assessed as increase in serum SOD level at 15 to 60 mg/kg, ip treated 7 days before myocardial infarction surgery and after 2 days once daily; assay type: functional, organism-based
Summary of the method: (§4)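 Male Sprague-Dawley rats (230–250 g) were anaesthetised with chloral hydrate (60 mg/kg ip), intubated and ventilated, and the left coronary artery ligated; sham rats were not ligated. Drug at 15, 30 or 60 mg/kg ip was given once daily from 7 days before to 2 days after surgery. Serum LDH, CK, SOD and MDA were measured by diagnostic kit; means SE, n = 6, P < 0.05.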

Rattus norvegicus [14] = assay: Cardioprotective effect in Sprague-Dawley rat myocardial infarction model assessed as decrease in serum LDH level at 15 to 60 mg/kg, ip treated 7 days before myocardial infarction surgery and after 2 days once daily; assay type: functional, organism-based; summary of the method: as §4
Rattus norvegicus [15] = assay: Cardioprotective effect in Sprague-Dawley rat myocardial infarction model assessed as decrease in infarct size at 15 mg/kg, ip treated 7 days before myocardial infarction surgery and after 2 days once daily by TTC staining; assay type: functional, organism-based; parameters: dose 15 mg/kg; details: Myocardium; summary of the method: as §3
Rattus norvegicus [16] = assay: Cardioprotective effect in Sprague-Dawley rat myocardial infarction model assessed as decrease in infarct size at 30 mg/kg, ip treated 7 days before myocardial infarction surgery and after 2 days once daily by TTC staining; assay type: functional, organism-based; parameters: dose 30 mg/kg; details: Myocardium; summary of the method: as §3
Rattus norvegicus [17] = assay: Cardioprotective effect in Sprague-Dawley rat myocardial infarction model assessed as decrease in serum malondialdehyde level at 15 to 60 mg/kg, ip treated 7 days before myocardial infarction surgery and after 2 days once daily; assay type: functional, organism-based; summary of the method: as §4
Rattus norvegicus [18] = assay: Cardioprotective effect in Sprague-Dawley rat myocardial infarction model assessed as decrease in serum creatine kinase level at 15 to 60 mg/kg, ip treated 7 days before myocardial infarction surgery and after 2 days once daily; assay type: functional, organism-based; summary of the method: as §4

| SMILES | Activity [1] | Activity (Rattus norvegicus [2]) | Activity [3] | Activity (Rattus norvegicus [4]) | Activity [5] | Activity [6] | Activity (Rattus norvegicus [7]) | Activity [8] | Activity (Rattus norvegicus [9]) | Activity [10] | Activity [11] | Activity (Rattus norvegicus [12]) | Activity (Rattus norvegicus [13]) | Activity (Rattus norvegicus [14]) | Activity (Rattus norvegicus [15]) | Activity (Rattus norvegicus [16]) | Activity (Rattus norvegicus [17]) | Activity (Rattus norvegicus [18]) |
| --- | --- | --- | --- | --- | --- | --- | --- | --- | --- | --- | --- | --- | --- | --- | --- | --- | --- | --- |
| COC(=O)[C@@H](Cc1ccc(OC(C)=O)c(OC(C)=O)c1)OC(C)=O | Active | Active | Active | Active | Active | Active | Active | Active | Active | Active | Active | – | – | – | – | – | – | – |
| COC(=O)C(Cc1ccc(OC(C)=O)c(OC(C)=O)c1)OC(C)=O (racemic) | – | – | – | Active | – | – | Active | – | – | – | – | – | – | – | – | – | – | – |
| COC(=O)C(Cc1ccc2c(c1)OCO2)OC(C)=O (racemic) | – | – | – | Active | – | – | Active | – | – | – | – | – | – | – | – | – | – | – |
| CC(=O)O/C(=C\c1ccc(O)c(O)c1)C(=O)O | Active | Active | Active | Active | Active | Active | Active | Active | – | Active | Active | Active | Active | Active | inactive | inactive | Active | Active |
| COC(=O)[C@@H](Cc1ccc2c(c1)OCO2)OC(C)=O | – | Active | – | Active | – | – | Active | – | Active | – | – | – | – | – | – | – | – | – |
